The text below walks through data of PubChem BioAssay AID1046 (PCMD, 2008).

Out of some 220,000 compounds screened, about 560 (0.25%) were called active.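 How the source made its calls: active means inhibition at or above 40%; inactive means inhibition below 40%.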 What follows is part of a selection rich in actives, with near analogues and random picks from the rest.

The assay has as its target Prothrombin (Homo sapiens) (UniProt P00734). Description: human alpha-thrombin inhibitors, primary screen, counter-screen for coagulation protease inhibitor project, biochemical, 1536-well, fluorogenic AMC substrate (AID 1046).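 Further: 0% = enzyme with no compound and 100% = wells without enzyme.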 As to conditions: Boc-VPR-AMC fluorogenic substrate cleavage, at 5 µM, active compounds read high. An outline of the steps: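 signal = AMC fluorescence, 355/460 nm | material = human alpha-thrombin enzyme | control set = enzyme without compound as high, wells lacking enzyme as low | times = reaction at room temperature | read-out basis = percent inhibition scaled between no-compound controls and no-enzyme blanks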
The term inhibition denotes the drop in the measured response relative to a control, in per cent. With `O=C(c1ccccc1Cl)N(Cc1ccccc1F)N1C(=O)CCCC1=O`, the inhibition is -0.77% (inactive).
On to `CCn1cc(CNC(=O)c2cc([N+](=O)[O-])c(C)c([N+](=O)[O-])c2)cn1`, for which the inhibition was -0.78% (inactive).
`COCC(=O)Nc1cc(C(=O)OC)cc(C(=O)OC)c1`: the inhibition was 0.93% (inactive).
`CC1CN(S(=O)(=O)c2ccc(C(=O)NN3CCN(C)CC3)cc2)CC(C)O1` (centres undefined): the inhibition is -9.4% (inactive).
The same measure for `Cc1ccc(NC(=O)C2CCCN(S(=O)(=O)c3c(C)noc3C)C2)c(C)c1` (centres undefined): -4.66% (inactive); for `CN(C)C(CNC(=O)c1cccc(C#N)c1)c1ccco1` (centres undefined): -12.4% (inactive); for `O=C(c1ccc(N2CCOCC2)c([N+](=O)[O-])c1)N1CCN(S(=O)(=O)c2cccs2)CC1`: -1.14% (inactive).
In the case of `CC(C)S(=O)(=O)c1csc(NC(=O)Nc2ccc(Cl)cc2)c1Cl`, the inhibition was 3.02% (inactive).
For `O=C(Nc1ccccc1)Nc1nnc(COc2ccccc2F)s1`, the inhibition is -0.32% (inactive).
For `ClC1(Cl)CC1CSc1ncn[nH]1` (centres undefined) the value was 102% (active); for `CCCN1C(=O)C(Cc2nc3ccccc3c(=O)n2-c2ccccc2)c2cc(C)ccc21` (centres undefined), -0.44% (inactive); for `CCn1c(=O)c2cc(C(=O)Nc3cccc(C(C)=O)c3)sc2c2ccccc21`, -4.44% (inactive).
As for `Cc1ccc(SCc2c(C(=O)N/N=C/C3CC=CCC3)nnn2-c2nonc2N)cc1` (centres undefined), the inhibition is -0.65% (inactive).
For `CC1=C(C)CC(C(=O)NNC(=O)c2ccccc2O)C(C(=O)O)C1` (centres undefined), the inhibition is -3.8% (inactive).
With `Cc1ccc(NNC(=O)c2cccs2)cc1Cl`, the inhibition is 0.15% (inactive).
Regarding `Cc1ccc(CN2CCN(Cc3cn(C)nc3-c3ccccc3)CC2CCO)o1` (centres undefined), the inhibition was 0.78% (inactive).
For the compound `Cc1nc(N2CCCC2C(=O)O)c2oc3ccccc3c2n1` (centres undefined), the inhibition was 2.84% (inactive).
As for `CS(=O)(=O)n1nc(-c2ccco2)nc1N`, the inhibition is 1.66% (inactive).
With `CCCC(O)(CCC)C(=O)NN(C(=O)CCl)c1cccc(C)c1`, the inhibition was -0.4% (inactive).
Consider `C=CCN(C(=O)Nc1ccc2oc(C)nc2c1)c1ccccc1`, for which the inhibition is -2.2% (inactive).
For the compound `CN(C)c1cc(-c2ccc(F)cc2)oc(=O)c1Cl`, the inhibition was -0.75% (inactive).
For `Cc1cccc(NC(=S)Nc2ccc(Br)cc2)c1`, the inhibition is 3.41% (inactive).
For the compound `COc1ccc(C(C)=O)cc1CSc1nc2nc(C)cc(C)n2n1`, the inhibition is -1.59% (inactive).
Consider `Cc1cc(C)n2nc(C(=O)N(C)C(c3ccccc3)c3ccccc3)nc2n1`, for which the inhibition was -10.8% (inactive).
As for `CCCC/C(C)=N/NC(=O)NC1CCCCC1`, the inhibition was -6.13% (inactive).
Regarding `COc1ccccc1NC(=O)c1cc(Cl)nnc1Cl`, the inhibition is -8.6% (inactive).
For the compound `CC1(OC(=O)CCc2ccccc2)C(=O)C=C2C=C(c3ccc(C#N)cc3)N(CCc3ccccn3)C=C2C1=O` (centres undefined), the inhibition was -12.4% (inactive).
`CC(=O)C1=C(O)C(=O)N(c2cccnc2)C1c1ccc([N+](=O)[O-])cc1` (centres undefined): the inhibition was 2.53% (inactive).
The same measure for `COc1ccccc1-c1noc(CSc2nc(C)cc(=O)[nH]2)n1`: -11.8% (inactive); for `CCc1nnc(NC(=O)CCC(=O)O)s1`: 8.11% (inactive).
For `Cc1ccc(S(=O)(=O)/N=C(\CN2CCOCC2)N2CCOCC2)cc1`, the inhibition was -16.3% (inactive).
Consider `COC(=O)c1nc(NC(=O)c2ccccc2)n[nH]1`, for which the inhibition is 98.4% (active).
On to `Cc1nnc(N/N=C/c2cccs2)[nH]c1=O`, for which the inhibition is -0.86% (inactive).
Consider `Cc1c(-c2ccccc2)n[nH]c1C(=O)N=Nc1c(O)[nH]c2ccccc12`, for which the inhibition was -11.5% (inactive).
`CCOC(=O)N/N=C1\CC(C)S(=O)(=O)c2ccc(Cl)cc21` (centres undefined): the inhibition is 28.2% (inactive).
For `O=C(Nc1nnc(COc2ccccc2)s1)Nc1ccccc1F` the value was 1.51% (inactive).
`Cc1cc(C(=O)COc2ccccc2[N+](=O)[O-])c(C)n1-c1cccc(S(=O)(=O)N2CCOCC2)c1`: the inhibition is 5.89% (inactive).
In the case of `Cc1cc(C)cc(N(CC(=O)Nc2c(C)n(C)n(-c3ccccc3)c2=O)S(C)(=O)=O)c1`, the inhibition is 4.95% (inactive).
As to `CC1COc2ccccc2N1S(=O)(=O)c1ccccc1` (centres undefined), the inhibition was 4.45% (inactive).
As for `CSc1nc(-c2ccco2)nn1C(=O)CCc1ccccc1`, the inhibition was 99.4% (active).
In the case of `COC(=O)Cn1cc(C(=O)c2cccs2)c2ccccc21`, the inhibition was 47% (active).
The same measure for `CC(C)(C)C1CCC(OC(=O)CCC(=O)Nc2ccccc2)CC1` (centres undefined): -0.51% (inactive).
For `Cc1ccc(N(C(=O)Cc2cccs2)C(C(=O)NCC2CCCO2)c2ccncc2)cc1` (centres undefined) the value was 0.6% (inactive).
`CCOC(=O)CSc1ccccn1`: the inhibition was -0.12% (inactive).
In the case of `Cc1ccc(C)c(NC(=O)C2Cc3ccccc3CN2C(=O)OCc2ccccc2)c1` (centres undefined), the inhibition was 104% (active).
For `CN(C(=O)CSc1nnc(Nc2ccccc2)s1)C1CCS(=O)(=O)C1` (centres undefined) the value was -0.79% (inactive); for `Cc1cc(C)n2nc(C(=O)N3CCN(Cc4ccc5c(c4)OCO5)CC3)nc2n1`, -9.34% (inactive).
In the case of `CN(C(=O)c1c(Cl)cnn1C)C12CC3CC(CC(C3)C1)C2`, the inhibition is -15.4% (inactive).
In the case of `O=C1N(c2ccccc2)C(=Nc2ccccc2)SC12CC2`, the inhibition is -5.96% (inactive).
The same measure for `CCOC(=O)CSC1=N/C(=C/c2ccc(-n3cncn3)cc2)C(=O)N1C(C)=O`: 86.8% (active); for `COC(=O)C(NS(=O)(=O)c1ccc(F)cc1)c1ccccc1` (centres undefined): 5.5% (inactive).
Consider `Cc1nnc(SCC(=O)N2CCc3ccccc3C2)s1`, for which the inhibition was 7.65% (inactive).
The same measure for `OCCC#Cc1ccc(CN2CCN(Cc3ccsc3)C(CCO)C2)cc1` (centres undefined): -1.75% (inactive).
Take `CN1CCN(CCC(=O)N/N=C/C=C2\N(C)c3ccccc3C2(C)C)CC1`: the inhibition was -4.81% (inactive).
`CCCCNC(=O)CSc1nc2ccc(NC(=O)CSc3nnc(N)s3)cc2s1`: the inhibition was -6.44% (inactive).
As for `COc1ccc(C/C(C)=N/NC(=O)c2cc(C)oc2C)cc1`, the inhibition is 0.98% (inactive).
For `COc1ccc(NC(=O)C2=C(C)NC(=O)NC2c2ccccc2[N+](=O)[O-])cc1` (centres undefined) the value was -0.08% (inactive); for `CC(=O)NNC(=O)c1csc(Cc2c(Cl)sc3ccc(Cl)cc23)n1`, -1.7% (inactive); for `c1ccc(-c2nc(NCc3ccco3)c3ccccc3n2)cc1`, 3.14% (inactive).
With `CN(c1ccc(OCC(=O)OCC(=O)Nc2cccc([N+](=O)[O-])c2)cc1)S(=O)(=O)c1ccc(F)cc1`, the inhibition was 2.69% (inactive).
The same measure for `Cn1sc(NC(=O)c2ccccc2)nc1=O`: 3.97% (inactive); for `O=C(NC1CCN(Cc2ccccc2)CC1)c1cc(Br)c(Br)[nH]1`: 1.26% (inactive).
For `S=c1[nH]nc(-c2ccncc2)n1/N=C/c1ccccc1Cl` the value was -3.11% (inactive).
`Cc1nc2cc(NC(=O)Nc3cccc(F)c3)ccc2n1C`: the inhibition was 13.7% (inactive).
In the case of `C/C(=N/NC(=O)c1ccc(NC(=O)c2ccc(F)cc2)cc1)c1ccccc1`, the inhibition is 3.8% (inactive).
With `CC(C)CC(CC(C)C)=NNC(=O)c1ccc(CSc2nncn2C)cc1`, the inhibition was 6.95% (inactive).
On to `CC(C)Oc1ccc(CCC(=O)NNC(=S)NCc2ccccc2)cc1`, for which the inhibition was 5.08% (inactive).
Regarding `CN1CCN(c2ncc3c(n2)CC(c2ccccc2F)CC3=O)CC1` (centres undefined), the inhibition is -5.02% (inactive).
For the compound `O=C(c1[nH]ncc1-c1ccc(Cl)cc1)C1CO1` (centres undefined), the inhibition was -4.22% (inactive).
Regarding `Cc1ccc(S(=O)(=O)CC(=O)Nc2c(C)n(C)n(-c3ccccc3)c2=O)cc1`, the inhibition was 46.1% (active).
For `CCc1ccc(CNC(=O)CCc2nc(-c3cccs3)no2)cc1` the value was 6.55% (inactive); for `CCNC(=S)NNC(=O)C1CCN(Cc2ccccc2)CC1`, -3.23% (inactive); for `NS(=O)(=O)c1ccc(CCNC(=O)CCCn2c(SCC(=O)N3CCCC3)nc3ccsc3c2=O)cc1`, -6.72% (inactive).
In the case of `CC1=NCCN1S(=O)(=O)c1cccc([N+](=O)[O-])c1`, the inhibition is 2.02% (inactive).
Take `CCn1ncc(CNC(=O)C2(C)CC2(Br)Br)c1C` (centres undefined): the inhibition is -5.28% (inactive).
The same measure for `O=C(CCCOc1ccc(Cl)cc1Cl)NNC(=O)C1CCC1`: -6.08% (inactive).
As for `O=C(Nc1ccccc1F)c1ccc(Cn2cc(Br)cn2)cc1`, the inhibition was 0.95% (inactive).
As to `O=C1/C(=C\c2cccnc2)CN(Cc2ccccc2)C/C1=C\c1cccnc1`, the inhibition was 10.5% (inactive).
Regarding `Cc1cc(C)cc(C(=O)NC2C(=O)N3C(C(=O)O)=C(CSc4nnc(C)s4)CSC23)c1` (centres undefined), the inhibition was -12% (inactive).
Consider `O=C(Nc1ccc(F)cc1)c1cc2c(s1)CCCC2`, for which the inhibition is -1.36% (inactive).
In the case of `N#Cc1c(C(F)(F)F)cc(-c2cccs2)nc1N1CCCCC1`, the inhibition was -5.35% (inactive).
As for `Cc1ccccc1Cn1nc(C)c(NC(=O)C(F)(F)F)c1C`, the inhibition is -1.16% (inactive).
Consider `CCOc1cc(NC(=S)NCCCN(C)C)c(OCC)cc1NC(=O)C1CC1`, for which the inhibition was -9.76% (inactive).
With `Cc1ccc(C)c(NC(=S)NCC(c2cccnc2)N2CCOCC2)c1` (centres undefined), the inhibition is -3.59% (inactive).
On to `O=C(CSc1nc2ccccc2s1)Nc1ccc(C(=O)O)cc1`, for which the inhibition was -1.16% (inactive).
`Cc1ccc(C)c2[nH]c(=O)c(CN(Cc3cccnc3)C(=S)NCc3ccco3)cc12`: the inhibition was -27% (inactive).
As to `Cc1nc(SCC(=O)N2CC(=O)Nc3ccccc32)c2c(C)c(C)sc2n1`, the inhibition is -0.55% (inactive).
On to `COc1ccc(CN2CCC(c3nc4ccc(Cl)cc4[nH]3)CC2)cc1`, for which the inhibition is 1.55% (inactive).
Consider `O=C(CSc1cccc[n+]1[O-])c1ccc(Cl)cc1`, for which the inhibition was -1.76% (inactive).
The same measure for `COc1ccccc1C(=O)n1nc(-c2ccccc2)nc1N`: 19.2% (inactive).
For `COc1ccc(Cl)cc1CSc1ncn[nH]1`, the inhibition was -8.18% (inactive).
Take `CCN1CC(CN(C)Cc2nc(-c3ccc(Cl)cc3)no2)CC1=O` (centres undefined): the inhibition was -8.96% (inactive).
As for `CCN1CCN(CC(=O)c2cc(OC)c(OC)c(OC)c2)CC1`, the inhibition is 45.6% (active).
For `CCO[C@@H]1OC(C(=O)NC2CC2)=C[C@H](C)[C@H]1CCCO`, the inhibition is -5.9% (inactive).
`Cc1ccccc1CC1(CO)CCCN(C(=O)c2cc(-c3ccccc3)no2)C1` (centres undefined): the inhibition was -8.1% (inactive).
The same measure for `Cc1ccc(C)n1NC(=O)c1ccc([N+](=O)[O-])cc1`: -0.02% (inactive); for `Cc1cccc(NC(=S)NC23CN4CN(CN(C4)C2)C3)c1`: 53.8% (active); for `Cc1[nH]c2ccccc2c1-c1ccc(Cl)nn1`: 1.85% (inactive).
The same measure for `CSc1nc(-c2ccco2)nn1C(=O)c1ccccc1Cl`: 0.04% (inactive).
